{"data": "Measurements from different studies", "target": "Mitogen-activated protein kinase 10 (MAPK10, Homo sapiens, UniProt P53779)"}
{"SMILES": "Nc1ncc(-c2nc(N3CCOCC3)nc(N3CCOCC3)n2)c(C(F)F)n1", "assay": "binding, competition with immobilised ligand", "conditions": "10 µM", "endpoint": "remaining binding", "value": "90%"}
{"SMILES": "COc1cc(Nc2ncc(F)c(Nc3ccc4c(n3)NC(=O)C(C)(C)O4)n2)cc(OC)c1OC", "assay": "binding, competition with immobilised ligand", "conditions": "10 µM", "endpoint": "inhibition", "value": "100%"}
{"SMILES": "NC(=O)c1nc(Nc2ccccc2)sc1NC(=O)C1CCCCC1", "assay": "cell-free assay, competition with immobilised ligand", "conditions": "10 µM", "endpoint": "remaining binding", "value": "5.4%"}
{"SMILES": "Cn1cncc1[C@](O)(COc1ccc(C#N)cc1-c1ccc(OC(F)(F)F)cc1)c1ccc(C#N)cc1", "assay": "cell-free assay, competition with immobilised ligand", "conditions": "1 µM", "endpoint": "remaining binding", "value": "70%"}
{"SMILES": "O=c1[nH]c2ccccc2n1C1CCN(Cc2ccc(-c3[nH]c4cc5ncnc5cc4nc3-c3ccccc3)cc2)CC1", "assay": "cell-free assay", "conditions": "0.5 µM", "endpoint": "remaining signal", "value": "96%"}
{"SMILES": "Cn1cc(-c2cc(F)cc(N3CCn4c(cc5c4CCCC5)C3=O)c2CO)cc(Nc2ccc(N3CCN(C4COC4)CC3)cn2)c1=O", "assay": "enzyme activity, inhibitor", "conditions": "0.1 µM", "endpoint": "inhibition", "value": "5%"}
{"SMILES": "COc1ncccc1-c1cnn2ccc(N3CCN(C(=O)OC(C)C)CC3)nc12", "assay": "binding, competition with immobilised ligand", "conditions": "1 µM", "endpoint": "remaining binding", "value": "100%"}
{"SMILES": "CC(C)(C)c1cc(C=C(C#N)C#N)cc(Br)c1O", "assay": "enzyme activity, inhibitor", "conditions": "0.5 µM", "endpoint": "remaining activity", "value": "92.5%"}
{"SMILES": "Cc1nn(C)cc1-c1nc2c(N3CCN(Cc4ccc(Cl)cc4)CC3)c(Cl)cnc2[nH]1", "assay": "binding, competition with immobilised ligand", "conditions": "1 µM", "endpoint": "remaining binding", "value": "100%"}
{"SMILES": "N#CC1(c2ccccn2)CCN(Cc2cc(C(=O)O)c(=O)n3ccccc23)CC1", "assay": "cell-free assay, competition with immobilised ligand", "conditions": "1 µM", "endpoint": "remaining binding", "value": "82%"}
